Measurements from ChEMBL document CHEMBL1153345, “Novel tricyclic inhibitors of IkappaB kinase” (J Med Chem, 2009).

Tests used:
[1] = target: T1, Inhibitor of nuclear factor kappa-B kinase subunit alpha (Homo sapiens, UniProt O15111); assay: Inhibition of IKK1-mediated phosphorylation of GST-IkappaBalpha fusion protein afterr 60 mins by fluorescence polarization assay
T1 sequence (O15111 whole entry): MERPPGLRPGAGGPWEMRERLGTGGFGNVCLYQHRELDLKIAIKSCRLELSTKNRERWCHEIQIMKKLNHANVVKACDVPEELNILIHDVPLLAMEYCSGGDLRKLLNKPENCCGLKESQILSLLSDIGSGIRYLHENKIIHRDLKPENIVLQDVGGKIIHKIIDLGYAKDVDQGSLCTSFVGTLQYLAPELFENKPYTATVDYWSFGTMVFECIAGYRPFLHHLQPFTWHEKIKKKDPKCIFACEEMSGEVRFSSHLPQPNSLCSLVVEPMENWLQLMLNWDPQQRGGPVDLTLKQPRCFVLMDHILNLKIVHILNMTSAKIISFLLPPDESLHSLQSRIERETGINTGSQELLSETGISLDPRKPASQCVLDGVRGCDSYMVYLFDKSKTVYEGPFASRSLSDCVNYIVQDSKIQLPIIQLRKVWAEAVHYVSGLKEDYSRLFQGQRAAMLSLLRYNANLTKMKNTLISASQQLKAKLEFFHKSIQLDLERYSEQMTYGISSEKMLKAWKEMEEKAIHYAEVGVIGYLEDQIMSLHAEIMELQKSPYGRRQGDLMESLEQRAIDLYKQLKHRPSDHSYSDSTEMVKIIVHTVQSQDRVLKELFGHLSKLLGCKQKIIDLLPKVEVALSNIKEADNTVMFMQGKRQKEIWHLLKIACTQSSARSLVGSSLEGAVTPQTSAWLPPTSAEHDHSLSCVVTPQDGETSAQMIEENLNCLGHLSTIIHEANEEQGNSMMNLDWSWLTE
Outline: (§1)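 GST-IκBα (50 µg/mL) with 20 µM ATP in 25 mM Tris-HCl pH 7.5, 7.5 mM MgCl2, 1 mM DTT, 5% glycerol, BSA; reaction started by adding IKK enzyme (IKK-2 typically 3 µg/mL final) at room temperature. Stopped after 60 min with 33 mM EDTA. Phospho-IκBα quantified by fluorescence polarization, competing with a fluorescein-labelled phosphopeptide for anti-phospho-IκBα antibody.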

[2] = target: T2, Inhibitor of nuclear factor kappa-B kinase subunit beta (Homo sapiens, UniProt O14920); assay: Inhibition of IKK2-mediated phosphorylation of GST-IkappaBalpha fusion protein afterr 60 mins by fluorescence polarization assay; outline: as §1
T2 sequence (O14920 whole entry): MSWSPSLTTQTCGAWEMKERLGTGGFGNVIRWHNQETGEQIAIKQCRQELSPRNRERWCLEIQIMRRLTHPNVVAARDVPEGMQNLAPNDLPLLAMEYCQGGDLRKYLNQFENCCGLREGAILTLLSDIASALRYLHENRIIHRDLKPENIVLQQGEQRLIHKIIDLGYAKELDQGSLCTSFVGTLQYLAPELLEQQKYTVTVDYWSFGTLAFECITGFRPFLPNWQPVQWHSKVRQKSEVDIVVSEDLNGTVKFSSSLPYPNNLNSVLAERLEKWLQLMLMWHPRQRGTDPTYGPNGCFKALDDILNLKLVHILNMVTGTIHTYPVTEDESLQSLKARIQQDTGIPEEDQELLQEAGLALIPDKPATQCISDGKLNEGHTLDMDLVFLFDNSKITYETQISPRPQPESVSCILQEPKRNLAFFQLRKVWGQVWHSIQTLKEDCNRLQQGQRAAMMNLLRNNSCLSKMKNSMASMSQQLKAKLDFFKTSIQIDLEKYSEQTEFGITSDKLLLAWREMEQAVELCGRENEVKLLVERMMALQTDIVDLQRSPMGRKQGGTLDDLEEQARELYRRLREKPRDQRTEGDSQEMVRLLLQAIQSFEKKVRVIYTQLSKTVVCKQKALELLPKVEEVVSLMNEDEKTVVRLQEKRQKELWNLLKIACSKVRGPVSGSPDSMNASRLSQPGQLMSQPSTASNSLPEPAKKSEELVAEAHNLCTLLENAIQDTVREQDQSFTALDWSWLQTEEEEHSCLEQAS

Liver microsomes [3] = assay: Metabolic stability in rat liver microsomes assessed as clearance at 3 uM after 1 hr; assay type: ADME, Microsome
Outline: (§2)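 Liver microsomes (mouse, human or rat) at 1 mg/mL protein with 3 µM compound in 65 mM phosphate buffer pH 7.4 and 1 mM NADPH, 37 °C, 1 h. Samples taken at 0 and 15 min and quenched with acetonitrile. Metabolic rate calculated from parent disappearance between 0 and 15 min.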

Liver microsomes [4] = assay: Metabolic stability in human liver microsomes assessed as clearance at 3 uM after 1 hr; assay type: ADME, Microsome; outline: as §2
[5] = Metabolic stability in mouse liver microsomes assessed as clearance at 3 uM after 1 hr; assay type: ADME, Microsome; outline: as §2
[6] = Cmax in rat at 2 mg/kg, iv; assay type: ADME, organism-based; parameters: dose 2 mg/kg, route intravenous; conditions: in vivo
Outline: (§3)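 Some compounds were dosed as a cassette of five compounds at 2 mg/kg each, after prescreening to exclude potent CYP inhibitors (IC50 < 10 µM).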

[7] = AUC in rat at 2 mg/kg, iv; assay type: ADME, organism-based; parameters: dose 2 mg/kg, route intravenous; conditions: plasma; outline: as §3
[8] = Half life in rat at 2 mg/kg, iv; assay type: ADME, organism-based; parameters: dose 2 mg/kg, route intravenous; conditions: in vivo; outline: as §3
[9] = Clearance in rat at 2 mg/kg, iv; assay type: ADME, organism-based; parameters: dose 2 mg/kg, route intravenous; conditions: in vivo; outline: as §3
[10] = Volume of distribution at steady state in rat at 2 mg/kg, iv; assay type: ADME, organism-based; parameters: dose 2 mg/kg, route intravenous; conditions: in vivo, read-out: Vdss; outline: as §3
[11] = Cytotoxicity against human PBMC assessed as cell viability at 10 uM by alamar blue assay; assay type: cell-based; conditions: read-out: Activity
PBMC = assay: Inhibition of LPS-induced TNFalpha production in human PBMC preincubated for 30 mins before LPS challenge measured afterr 6 hrs by ELISA; assay type: functional, cell-based
Outline: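 PBMCs from healthy donor blood, isolated over ficoll in RPMI containing EDTA and polymyxin, then resuspended in RPMI/10% FBS at 1 × 10^6 cells/mL. Compound preincubated 30 min, then LPS added (25 ng/mL final). Incubated 6 h at 37 °C, 5% CO2; supernatant TNF-α measured by ELISA.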

Mus musculus = assay: Inhibition of LPS-induced TNFalpha release in serum of BALB/c mouse at 10 mg/kg, po administered 4 hrs before LPS challenge measured afterr 90 mins by ELISA relative to control; assay type: functional
Outline: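 Female BALB/c mice, 6-8 weeks old, acclimated at least 1 week. Compound given orally in 100% PEG300 (0.1 mL) about 4 h before ip LPS (E. coli O111:B4, 0.1 mL of 10 µg/mL in PBS; 50 µg/kg). Vehicle-only controls. Blood taken 90 min after LPS; serum TNF-α by ELISA; mean ± SEM, n = 8 per group.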

[12] = target: Tyrosine-protein kinase BTK (Homo sapiens, UniProt Q06187); assay: Inhibition of Btk
Outline: (§4)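 In-house kinase selectivity panel of 30 kinases; enzyme inhibition values reported in µM.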

[13] = target: Cyclin-dependent kinase 2 (Homo sapiens, UniProt P24941); assay: Inhibition of Cdk2; outline: as §4
[14] = Inhibition of IGFR; outline: as §4
[15] = target: T3, Tyrosine-protein kinase ITK/TSK (Homo sapiens, UniProt Q08881); assay: Inhibition of Itk; outline: as §4
T3 sequence (Q08881 whole entry): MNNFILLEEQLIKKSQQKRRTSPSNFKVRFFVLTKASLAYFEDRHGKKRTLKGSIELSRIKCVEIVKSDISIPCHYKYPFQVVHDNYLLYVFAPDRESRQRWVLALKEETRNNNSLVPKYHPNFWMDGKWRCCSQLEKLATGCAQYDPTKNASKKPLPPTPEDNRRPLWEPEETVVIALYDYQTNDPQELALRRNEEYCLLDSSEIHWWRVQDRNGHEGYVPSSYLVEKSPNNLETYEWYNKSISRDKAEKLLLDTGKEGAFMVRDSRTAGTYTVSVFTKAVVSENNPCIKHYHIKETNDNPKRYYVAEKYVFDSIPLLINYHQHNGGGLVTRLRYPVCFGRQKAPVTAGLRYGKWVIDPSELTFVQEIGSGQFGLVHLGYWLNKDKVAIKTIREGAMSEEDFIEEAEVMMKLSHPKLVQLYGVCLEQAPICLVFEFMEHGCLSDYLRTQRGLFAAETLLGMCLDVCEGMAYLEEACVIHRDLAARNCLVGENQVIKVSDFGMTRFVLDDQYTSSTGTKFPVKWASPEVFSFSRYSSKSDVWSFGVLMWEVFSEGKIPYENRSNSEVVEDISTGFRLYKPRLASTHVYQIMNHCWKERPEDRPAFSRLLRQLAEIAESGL

[16] = target: T4, Inhibitor of nuclear factor kappa-B kinase subunit epsilon (Homo sapiens, UniProt Q14164); assay: Inhibition of IKKepsilon; outline: as §4
T4 sequence (Q14164 whole entry): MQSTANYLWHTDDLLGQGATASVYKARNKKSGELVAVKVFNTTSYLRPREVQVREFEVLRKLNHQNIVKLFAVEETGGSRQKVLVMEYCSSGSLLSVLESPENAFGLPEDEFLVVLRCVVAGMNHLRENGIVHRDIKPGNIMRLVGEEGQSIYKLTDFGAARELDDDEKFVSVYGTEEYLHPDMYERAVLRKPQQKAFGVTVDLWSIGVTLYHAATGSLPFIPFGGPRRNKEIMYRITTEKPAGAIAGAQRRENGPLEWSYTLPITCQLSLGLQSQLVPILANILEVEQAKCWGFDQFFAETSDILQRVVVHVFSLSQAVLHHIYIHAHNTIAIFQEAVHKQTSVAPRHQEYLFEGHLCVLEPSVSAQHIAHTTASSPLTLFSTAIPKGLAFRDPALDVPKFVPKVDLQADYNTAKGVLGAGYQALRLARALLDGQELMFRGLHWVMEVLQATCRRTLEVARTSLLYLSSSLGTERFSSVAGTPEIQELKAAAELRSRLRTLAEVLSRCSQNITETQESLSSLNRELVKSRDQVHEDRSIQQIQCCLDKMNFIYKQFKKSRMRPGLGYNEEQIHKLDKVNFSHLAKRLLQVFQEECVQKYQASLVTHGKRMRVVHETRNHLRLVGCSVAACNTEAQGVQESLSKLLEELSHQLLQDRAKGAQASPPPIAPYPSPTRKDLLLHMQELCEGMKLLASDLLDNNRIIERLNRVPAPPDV

[17] = target: Serine/threonine-protein kinase PLK1 (Homo sapiens, UniProt P53350); assay: Inhibition of Plk1; outline: as §4
[18] = target: Proto-oncogene tyrosine-protein kinase Src (Homo sapiens, UniProt P12931); assay: Inhibition of Src; outline: as §4
[19] = Selectivity ratio of IC50 for IKK1 to IC50 for IKK2
Outline: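 Buffer was 25 mM Tris-HCl pH 7.5 with 7.5 mM MgCl2, 1 mM DTT, 5% glycerol and 470 µg/mL BSA. IKK-2 was typically 3 µg/mL final. Reactions ran 60 min at room temperature, stopped with 33 mM EDTA. Phospho-IκBα was read by fluorescence-polarization competition of a fluorescein phosphopeptide for an anti-phospho antibody. Ratio = IKK1 IC50/IKK2 IC50.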

Chain of Proto-oncogene tyrosine-protein kinase Src (P12931 2-536 limits assumed): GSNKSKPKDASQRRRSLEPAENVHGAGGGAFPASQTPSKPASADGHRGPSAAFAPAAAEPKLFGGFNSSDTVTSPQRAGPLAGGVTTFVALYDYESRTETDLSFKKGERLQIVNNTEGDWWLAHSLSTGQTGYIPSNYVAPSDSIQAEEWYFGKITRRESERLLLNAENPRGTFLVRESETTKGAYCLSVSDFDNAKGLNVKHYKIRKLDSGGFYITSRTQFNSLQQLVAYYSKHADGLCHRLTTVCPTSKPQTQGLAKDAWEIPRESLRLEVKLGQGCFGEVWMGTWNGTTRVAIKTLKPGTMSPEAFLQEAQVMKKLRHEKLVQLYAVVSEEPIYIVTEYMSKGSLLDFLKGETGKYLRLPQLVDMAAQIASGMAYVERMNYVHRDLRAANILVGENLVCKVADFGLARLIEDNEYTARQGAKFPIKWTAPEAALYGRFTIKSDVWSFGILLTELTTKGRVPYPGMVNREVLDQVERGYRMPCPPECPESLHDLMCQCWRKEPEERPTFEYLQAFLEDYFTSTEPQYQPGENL
Chain of Tyrosine-protein kinase BTK (Q06187 whole entry): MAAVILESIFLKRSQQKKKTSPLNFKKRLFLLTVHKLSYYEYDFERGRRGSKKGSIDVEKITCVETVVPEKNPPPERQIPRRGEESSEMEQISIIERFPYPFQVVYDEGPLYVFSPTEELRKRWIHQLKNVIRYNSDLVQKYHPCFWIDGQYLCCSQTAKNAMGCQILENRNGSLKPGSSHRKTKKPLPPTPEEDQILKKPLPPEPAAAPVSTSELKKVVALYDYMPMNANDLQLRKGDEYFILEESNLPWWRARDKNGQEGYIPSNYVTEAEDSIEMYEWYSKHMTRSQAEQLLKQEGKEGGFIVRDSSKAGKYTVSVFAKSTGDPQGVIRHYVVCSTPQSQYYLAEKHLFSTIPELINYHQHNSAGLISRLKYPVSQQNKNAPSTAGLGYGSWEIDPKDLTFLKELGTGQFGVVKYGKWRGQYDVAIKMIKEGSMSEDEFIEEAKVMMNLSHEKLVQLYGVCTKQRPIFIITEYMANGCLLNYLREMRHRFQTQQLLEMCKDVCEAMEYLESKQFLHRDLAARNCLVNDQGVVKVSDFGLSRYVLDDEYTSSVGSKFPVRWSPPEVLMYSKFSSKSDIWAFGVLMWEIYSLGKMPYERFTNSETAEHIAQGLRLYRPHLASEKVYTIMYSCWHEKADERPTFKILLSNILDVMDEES
Chain of Serine/threonine-protein kinase PLK1 (P53350 whole entry): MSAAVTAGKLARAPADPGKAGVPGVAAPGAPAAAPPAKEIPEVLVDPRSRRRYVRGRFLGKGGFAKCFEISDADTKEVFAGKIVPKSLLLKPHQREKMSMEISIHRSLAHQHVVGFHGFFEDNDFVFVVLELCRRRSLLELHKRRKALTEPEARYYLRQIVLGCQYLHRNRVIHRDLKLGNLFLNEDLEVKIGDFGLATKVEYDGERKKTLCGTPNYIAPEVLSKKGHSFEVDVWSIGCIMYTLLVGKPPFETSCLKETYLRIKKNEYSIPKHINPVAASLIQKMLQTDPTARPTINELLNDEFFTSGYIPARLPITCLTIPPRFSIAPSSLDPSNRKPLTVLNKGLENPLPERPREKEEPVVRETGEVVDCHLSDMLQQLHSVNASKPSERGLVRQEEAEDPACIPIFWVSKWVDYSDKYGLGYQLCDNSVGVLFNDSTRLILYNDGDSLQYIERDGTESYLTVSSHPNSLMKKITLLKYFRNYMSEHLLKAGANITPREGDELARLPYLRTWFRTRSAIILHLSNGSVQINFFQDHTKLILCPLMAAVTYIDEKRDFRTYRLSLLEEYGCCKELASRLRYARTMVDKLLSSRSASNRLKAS

Row | IC50 [1] [µM] | IC50 [2] [µM] | CL (Liver microsomes [3]) [nmol/mg/min] | CL (Liver microsomes [4]) [nmol/mg/min] | CL [5] [nmol/mg/min] | Cmax [6] [µM] | AUC [7] [µM·h] | half-life [8] [min] | clearance [9] [mL/min/kg] | Vd [10] [L/kg] | Compound | further results
1 | 5 | 0.033 | 0 | 0.003 | 0.065 | 4.7 | 2.7 | 24 | 16 | 0.5 | CC(=O)NCCNc1nc2sc(-c3ccc(F)cc3)nc2c2c1ncn2C | viability at 10 µM [11]: 80%
2 | 10 | 0.016 | 0.14 | 0.16 | 0.23 | 3.9 | 5 | 36 | 3 | 0.2 | CNc1nc2sc(-c3cccc(CNC(=O)c4csnn4)c3)nc2c2c1ncn2C | IC50 (PBMC): 0.082 µM; inhibition in vivo at 10 mg/kg (Mus musculus): 50%
3 | 0.27 | 0.011 | 0.14 | 0.09 | 0.23 |  |  |  |  |  | CNc1nc2oc(-c3ccccc3)nc2c2c1ncn2C | IC50 [12]: 23 µM; IC50 [13]: 16 µM; IC50 [14]: < 50 µM; IC50 [15]: 17 µM; IC50 [16]: 17 µM; IC50 [17]: < 50 µM; IC50 [18]: < 50 µM
4 | 3.5 | 0.006 | 0.12 | 0.09 | 0.25 | 3 | 2.8 | 72 | 42 | 2.8 | CNc1nc2sc(-c3ccccc3)nc2c2c1ncn2C | Ratio IC50 [19]: 580
